Results: ChEMBL document CHEMBL3272319, “Alkyl streptozotocin analogues with improved biological activities” (J Med Chem, 1976)

How the values were obtained:
Proteus vulgaris = experiment: Antibacterial activity against Proteus vulgaris AHU 1469 assessed as growth inhibition after 18 hrs by broth dilution method; format: functional; settings: AHU 1469, 18 h
In short: (§1)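 Twofold serial dilutions in heart infusion broth. Inoculum was a 24-h heart infusion broth culture diluted 100-fold in physiological saline. Tubes incubated 30 °C for 18 h; the table footnote gives 32 °C for 24 h. MIC in µg/ml is the lowest level giving complete growth inhibition.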

Salmonella typhi = experiment: Antibacterial activity against Salmonella typhi IFM 3020 assessed as growth inhibition after 18 hrs by broth dilution method; format: functional, Salmonella enterica subsp. enterica serovar Typhi; settings: Salmonella enterica, IFM 3020, 18 h
In short: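 Twofold serial dilutions in heart infusion broth; inoculum from 24 h heart infusion broth culture diluted 100-fold in physiological saline; tubes incubated 30 °C for 18 h; MIC (µg/ml) = lowest level giving complete growth inhibition.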

[1] = Ratio of compound LD50 to streptozotocin LD50 for JCL-ICR mouse; format: ADME, organism-based; settings: in vivo
Bacillus subtilis = experiment: Antibacterial activity against Bacillus subtilis ATCC 6633 assessed as growth inhibition after 18 hrs by broth dilution method; format: functional; settings: ATCC 6633, 18 h; in short: as §1
Micrococcus luteus = experiment: Antibacterial activity against Sarcina lutea ATCC 9341 assessed as growth inhibition after 18 hrs by broth dilution method; format: functional; settings: ATCC 9341, 18 h; in short: as §1
[2] = Antitumor activity against mouse S180A allografted in ICR mouse assessed as tumor growth at 25 mg/kg, ip qd for 5 days measured on day 7 relative to control; format: functional; settings: route intraperitoneal
In short: (§2)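 Ascites Sarcoma 180 (1 × 10^7 cells) implanted into ICR mice, six animals per group. Five daily ip injections in saline (days 1–5). Sacrificed day 7. T/C % computed from total packed cell volume (ascites volume × PCV) vs controls. Grades: 100-66 = -, 65-41 = +, 40-11 = ++, 10-0 = +++.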

Enterococcus faecalis = experiment: Antibacterial activity against Streptococcus faecalis ATCC 10541 assessed as growth inhibition after 18 hrs by broth dilution method; format: functional; settings: ATCC 10541, 18 h; in short: as §1
Mus musculus [3] = experiment: Toxicity in ICR mouse allografted with mouse S180A assessed as mortality at 25 mg/kg, ip qd for 5 days; format: organism-based; design: dose 25 mg/kg, route intraperitoneal; settings: in vivo, 120 h
In short: (§3)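 Ascites Sarcoma 180 (1 × 10^7 cells) implanted into ICR mice, six per group; compound in saline ip once daily days 1-5; sacrifice on day 7; total packed cell volume (ascites volume × PCV) compared with controls as T/C %; mortality recorded.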

Klebsiella pneumoniae = experiment: Antibacterial activity against Klebsiella pneumoniae ATCC 10031 assessed as growth inhibition after 18 hrs by broth dilution method; format: functional; settings: ATCC 10031, 18 h; in short: as §1
Pseudomonas fluorescens = experiment: Antibacterial activity against Pseudomonas fluorescens NIHJ B-254 assessed as growth inhibition after 18 hrs by broth dilution method; format: functional; settings: NIHJ B-254, 18 h; in short: as §1
Rattus norvegicus [4] = experiment: Diabetogenic activity in Wistar rat assessed as increase in blood sugar level at 71.4 mg/kg, iv administered as single dose by glucose oxidase method; format: ADME, organism-based; design: dose 71.4 mg/kg, route intravenous; settings: in vivo
In short: (§4)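 Male Wistar rats, about 200 g, five per group, fasted 16 h. Single iv dose into the femoral vein in physiological saline, equimolar across compounds. Caudal-vein blood sampled at set times over 24 h. Sugar measured by glucose oxidase.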

Mus musculus [5] = experiment: (§5) Acute toxicity in ip dosed JCL-ICR mouse assessed as animal death; format: organism-based; settings: in vivo
In short: (§6)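 Groups of ten female JCL-ICR mice given single ip dose in physiological saline; deaths followed over 7 days; LD50 (and LD10) derived by Litchfield–Wilcoxon method.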

[6] = as §5; format: organism-based; settings: JCL-ICR, in vivo; in short: as §6
Mus musculus [7] = experiment: Ratio of compound LD10 to streptozotocin LD10 for JCL-ICR mouse; format: ADME, organism-based; settings: in vivo
Shigella sonnei = experiment: Antibacterial activity against Shigella sonnei assessed as growth inhibition after 18 hrs by broth dilution method; format: functional; in short: as §1
Escherichia coli = experiment: Antibacterial activity against Escherichia coli NIHJ JC-2 assessed as growth inhibition after 18 hrs by broth dilution method; format: functional; settings: NIHJ JC-2, 18 h; in short: as §1
Staphylococcus aureus = experiment: Antibacterial activity against Staphylococcus aureus FDA 209P JC-1 assessed as growth inhibition after 18 hrs by broth dilution method; format: functional; settings: FDA 209P JC-1, 18 h; in short: as §1
Ehrlich [8] = experiment: Antitumor activity against mouse EAC allografted in ICR mouse assessed as tumor growth at 125 mg/kg, ip qd for 5 days measured on day 7 relative to control; format: functional; settings: route intraperitoneal
In short: (§7)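 Ehrlich ascites carcinoma (1 × 10^7 cells) implanted into ICR mice, six per group. Drug in saline ip, qd days 1–5. Mice killed day 7. Total packed cell volume = ascites volume × % packed cell volume; T/C % = TPCV treated/control × 100. Activity graded from T/C.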

Mus musculus [9] = experiment: Toxicity in ICR mouse allografted with mouse EAC assessed as mortality at 125 mg/kg, ip qd for 5 days; format: organism-based; design: dose 125 mg/kg, route intraperitoneal; settings: in vivo, 120 h
In short: (§8)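 Ehrlich ascites carcinoma (1 × 10^7 cells) implanted into ICR mice, six per group; compound ip daily for 5 days; mice sacrificed day 7; tumour burden as total packed cell volume (ascites volume × PCV), T/C % vs controls; mortality recorded.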

Rattus norvegicus [10] = experiment: Diabetogenic activity in iv dosed Wistar rat assessed as increase in blood sugar level administered as single dose by glucose oxidase method; format: ADME, organism-based; settings: in vivo; in short: as §4
Mus musculus [11] = experiment: Toxicity in ICR mouse allografted with mouse S180A assessed as mortality at 50 mg/kg, ip qd for 5 days; format: organism-based; design: dose 50 mg/kg, route intraperitoneal; settings: in vivo, 120 h; in short: as §3
[12] = Antitumor activity against mouse S180A allografted in ICR mouse assessed as tumor growth at 50 mg/kg, ip qd for 5 days measured on day 7 relative to control; format: functional; settings: route intraperitoneal; in short: as §2
Mus musculus [13] = experiment: Toxicity in BDF1 mouse allografted with mouse L1210 cells assessed as mortality at 100 mg/kg, ip qd for 5 days; format: organism-based; design: dose 100 mg/kg, route intraperitoneal; settings: in vivo, 120 h
In short: (§9)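 L1210 (1 × 10^5 cells) implanted into BDF1 mice, six per group; compound in saline ip once daily days 1-5; effect read as % increase in life span, ILS = [(treated life span/control life span) − 1] × 100.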

L1210 [14] = experiment: Antitumor activity against mouse L1210 cells allografted in BDF1 mouse assessed as increase in host lifespan at 100 mg/kg, ip qd for 5 days relative to control; format: functional; settings: 120 h, route intraperitoneal; in short: as §9
L1210 [15] = experiment: Antitumor activity against mouse L1210 cells allografted in BDF1 mouse assessed as increase in host lifespan at 50 mg/kg, ip qd for 5 days relative to control; format: functional; settings: 120 h, route intraperitoneal; in short: as §9
Mus musculus [16] = experiment: Toxicity in BDF1 mouse allografted with mouse L1210 cells assessed as mortality at 50 mg/kg, ip qd for 5 days; format: organism-based; design: dose 50 mg/kg, route intraperitoneal; settings: in vivo, 120 h; in short: as §9
Rattus norvegicus [17] = experiment: Diabetogenic activity in Wistar rat assessed as increase in blood sugar level at 74.7 mg/kg, iv administered as single dose by glucose oxidase method; format: ADME, organism-based; design: dose 74.7 mg/kg, route intravenous; settings: in vivo; in short: as §4
Ehrlich [18] = experiment: Antitumor activity against mouse EAC allografted in ICR mouse assessed as tumor growth at 150 mg/kg, ip qd for 5 days measured on day 7 relative to control; format: functional; settings: route intraperitoneal; in short: as §7
Mus musculus [19] = experiment: Toxicity in ICR mouse allografted with mouse EAC assessed as mortality at 150 mg/kg, ip qd for 5 days; format: organism-based; design: dose 150 mg/kg, route intraperitoneal; settings: in vivo, 120 h; in short: as §8

SMILES: CCO[C@@H]1O[C@H](CO)[C@@H](O)[C@H](O)[C@H]1NC(=O)N(C)N=O
- MIC (Proteus vulgaris): > 1000 µg/mL
- MIC (Salmonella typhi): > 1000 µg/mL
- selectivity ratio [1]: 2
- MIC (Bacillus subtilis): > 1000 µg/mL
- MIC (Micrococcus luteus): > 1000 µg/mL
- T/C [2]: 37%
- MIC (Enterococcus faecalis): > 1000 µg/mL
- Activity (Mus musculus [3]): Non-toxic
- MIC (Klebsiella pneumoniae): > 1000 µg/mL
- MIC (Pseudomonas fluorescens): > 1000 µg/mL
- Activity (Rattus norvegicus [4]): Non-toxic
- LD10 (Mus musculus [5]): 1550 mg/kg
- LD50 [6]: 2050 mg/kg
- Ratio (Mus musculus [7]): 2
- MIC (Shigella sonnei): > 1000 µg/mL
- MIC (Escherichia coli): > 1000 µg/mL
- MIC (Staphylococcus aureus): > 1000 µg/mL

SMILES: CCCN(N=O)C(=O)N[C@H]1[C@@H](OC)O[C@H](CO)[C@@H](O)[C@@H]1O
- T/C (Ehrlich [8]): 61%
- Activity (Mus musculus [9]): Non-toxic
- Activity (Rattus norvegicus [10]): Non-toxic
- Activity (Mus musculus [11]): Non-toxic
- T/C [12]: 55%

SMILES: CCO[C@H]1O[C@H](CO)[C@@H](O)[C@H](O)[C@H]1NC(=O)N(CC)N=O
- Activity (Mus musculus [13]): Non-toxic
- T/C (Ehrlich [8]): 60%
- Activity (Mus musculus [9]): Non-toxic
- Activity (Rattus norvegicus [10]): Non-toxic
- ILS at 100 mg/kg (L1210 [14]): 14%
- Activity (Mus musculus [11]): Non-toxic
- T/C [12]: 63%

SMILES: CCCO[C@H]1O[C@H](CO)[C@@H](O)[C@H](O)[C@H]1NC(=O)N(C)N=O
- selectivity ratio [1]: 2
- T/C (Ehrlich [8]): 37%
- Activity (Mus musculus [9]): Non-toxic
- T/C [2]: 32%
- Activity (Rattus norvegicus [10]): Non-toxic
- Activity (Mus musculus [3]): Non-toxic
- LD10 (Mus musculus [5]): 1020 mg/kg
- LD50 [6]: 1470 mg/kg
- Ratio (Mus musculus [7]): 2
- ILS at 50 mg/kg (L1210 [15]): 29%
- Activity (Mus musculus [16]): Non-toxic

SMILES: CCCO[C@@H]1O[C@H](CO)[C@@H](O)[C@H](O)[C@H]1NC(=O)N(C)N=O
- MIC (Proteus vulgaris): > 1000 µg/mL
- MIC (Salmonella typhi): > 1000 µg/mL
- selectivity ratio [1]: 2
- MIC (Bacillus subtilis): > 1000 µg/mL
- MIC (Micrococcus luteus): > 1000 µg/mL
- MIC (Enterococcus faecalis): > 1000 µg/mL
- MIC (Klebsiella pneumoniae): > 1000 µg/mL
- MIC (Pseudomonas fluorescens): > 1000 µg/mL
- LD10 (Mus musculus [5]): 1240 mg/kg
- LD50 [6]: 2150 mg/kg
- Ratio (Mus musculus [7]): 2
- MIC (Shigella sonnei): > 1000 µg/mL
- MIC (Escherichia coli): > 1000 µg/mL
- Activity (Mus musculus [11]): Non-toxic
- ILS at 50 mg/kg (L1210 [15]): 30%
- MIC (Staphylococcus aureus): > 1000 µg/mL
- T/C [12]: 32%
- Activity (Rattus norvegicus [17]): Non-toxic
- Activity (Mus musculus [16]): Non-toxic

SMILES: CCCCO[C@@H]1O[C@H](CO)[C@@H](O)[C@H](O)[C@H]1NC(=O)N(C)N=O
- selectivity ratio [1]: 2
- T/C (Ehrlich [18]): 4%
- T/C [2]: 40%
- Activity (Rattus norvegicus [10]): Non-toxic
- Activity (Mus musculus [3]): Non-toxic
- LD10 (Mus musculus [5]): 1100 mg/kg
- LD50 [6]: 1580 mg/kg
- Ratio (Mus musculus [7]): 2
- ILS at 50 mg/kg (L1210 [15]): 33%
- Activity (Mus musculus [19]): Non-toxic
- Activity (Mus musculus [16]): Non-toxic
